Experimental data taken from publication PMC3782865 (Journal of medicinal chemistry, 2013).
pIC50: −log10 of the molar value. “Also recorded” adds a separate entry of the source. Structures can show the parent of a compound that is named as a salt. Where two headings read alike, the source gives them in different places.

Columns and labels:
[1] = test system: trypsin-like (Tr-L) sites of purified 26S proteasomes from rabbit muscles; experiment: Inhibition of purified 26S proteasomes, trypsin-like sites; format: biochemical; conditions: purified rabbit 26S proteasomes
[2] = test system: cathepsins in NCI-H929 cells; experiment: Cathepsins activity assay; format: cell-based; conditions: 6 h treatment, Z-FR-amc
In short: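 Treated and mock-treated cells were washed in PBS and permeabilised on ice with 0.05% digitonin in Tris-HCl pH 7.5 buffer. Cytosol was removed by centrifugation (15 min, 20 000g, 4 °C), and pellets were lysed in Bis-Tris pH 5.5/0.5% CHAPS. Protein-normalised acidic extracts were added to 40 µM substrate in phosphate buffer pH 6.0 with EDTA and DTT. Amc fluorescence was read continuously for 30 min, with rates taken from progress-curve slopes.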

[3] = target: proteasome active sites (β2, β5) in extracts of HEK-293T cells (Homo sapiens, UniProt P28074+Q99436); experiment: Competition assays in HEK-293T cell lysate with activity-based probes; format: biochemical; conditions: HEK-293 extracts
[4] = test system: proteasome trypsin-like (Tr-L) sites in NCI-H929 and RPMI-8226 multiple myeloma cells; format: cell-based; conditions: for pIC50: ProteasomeGlo
RPMI-8226 cells [5] = experiment: Viability of RPMI-8226 cells, Alamar Blue assay; format: cell-based; conditions: for Toxicity to cells as a single agent: 4a 1 µM, 3 27 µM
In short: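 RPMI-8226 myeloma cells grown in RPMI-1640 with 10% FBS, penicillin, streptomycin and plasmocin in a humidified 5% CO2 incubator. Cells were exposed to bortezomib or carfilzomib for 1 h, then to test compound (1 µM or 27 µM) or mock for 47 h. Viable cells were measured by Alamar Blue dye conversion. Mean ± SEM of three (bortezomib) or two to seven (carfilzomib) biological replicates.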

[6] = target: T1, proteasome trypsin-like sites (Mus musculus, UniProt P70195); experiment: Inhibition of trypsin-like sites in mice; format: in vivo; conditions: manuscript in preparation
T1 sequence (P70195 44-277): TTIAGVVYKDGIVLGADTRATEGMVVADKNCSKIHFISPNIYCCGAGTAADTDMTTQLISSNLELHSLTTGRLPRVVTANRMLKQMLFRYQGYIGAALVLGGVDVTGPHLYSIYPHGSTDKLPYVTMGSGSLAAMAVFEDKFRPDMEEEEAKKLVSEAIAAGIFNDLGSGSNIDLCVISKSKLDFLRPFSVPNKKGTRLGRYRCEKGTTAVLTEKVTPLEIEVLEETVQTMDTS

[7] = target: T2, proteasome caspase-like (Casp-L) sites in NCI-H929 and RPMI-8226 multiple myeloma cells (Homo sapiens, UniProt P28072); format: cell-based
T2 sequence (P28072 1-239): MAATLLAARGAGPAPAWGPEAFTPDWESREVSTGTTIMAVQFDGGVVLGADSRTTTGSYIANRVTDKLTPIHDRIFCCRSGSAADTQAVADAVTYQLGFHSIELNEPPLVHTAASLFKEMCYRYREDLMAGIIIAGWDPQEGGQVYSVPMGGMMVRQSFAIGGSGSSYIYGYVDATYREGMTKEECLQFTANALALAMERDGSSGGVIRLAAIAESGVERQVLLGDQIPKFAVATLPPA

RPMI-8226 cells [8] = conditions: cited from earlier work
[9] = read-out: IC50 Tr-L, NCI-H929, NCI-H929 cells, 6 h treatment

## CC(=O)N[C@@H](CC(C)C)C(=O)N[C@@H](CC(C)C)C(=O)N[C@@H](CCCNC(=N)N)C(=O)[C@@]1(C)CO1 [1a]
[1]
  IC50 (Chym-L)/IC50 (Tr-L): >30

## CC(C)C[C@H](NC(=O)[C@H](Cc1ccc(N)cc1)NC(=O)[C@H](Cc1ccccc1)N=[N+]=[N-])C(=O)N[C@H](/C=C/S(C)(=O)=O)Cc1ccc(CN)cc1 [compound 11]
[2]
  Inhibition of cathepsins in cells: behaved similarly to 4a

## CC(C)C[C@@H](/C=C/S(C)(=O)=O)NC(=O)[C@H](CC(C)C)NC(=O)[C@H](Cc1ccc(N)cc1)NC(=O)[C@H](Cc1ccccc1)N=[N+]=[N-] [compound 16]
[1]
  IC50 (Chym-L)/IC50 (Tr-L): <0.00017

## CC1=CC(C)=[N+]2C1=C(CCCCc1cn([C@@H](Cc3ccccc3)C(=O)N[C@@H](CC(C)C)C(=O)N[C@@H](CC(C)C)C(=O)N[C@H](/C=C/S(C)(=O)=O)Cc3ccc(CN)cc3)nn1)c1c(C)cc(C)n1[B-]2(F)F [compound 19, Bodipy-triazole-Phe-Leu-Leu-Phe(4-CH2NH2)VS TFA Salt]
[3]
  Inhibition/labeling of proteasome active sites in extracts: reacted with β2 and β5 subunits

## CC(C)C[C@H](NC(=O)[C@H](Cc1ccncc1)NC(=O)[C@H](Cc1ccccc1)N=[N+]=[N-])C(=O)N[C@H](/C=C/S(C)(=O)=O)Cc1ccc(CN)cc1 [compound 10]
[2]
  Inhibition of cathepsins in cells: partly reduced cathepsin activity

## CC(C)C[C@H](NC(=O)[C@H](Cc1ccccc1)N=[N+]=[N-])C(=O)N[C@@H](CC(C)C)C(=O)N[C@H](/C=C/S(C)(=O)=O)Cc1ccc(CN)cc1 [compound 4a, N3Phe-Leu-Leu-Phe(4-CH2NH2)VS TFA Salt]
[4]; RPMI-8226 cells
  Treatment time to steady-state inhibition of trypsin-like activity: 1 h
[2]
  Inhibition of cathepsins in cells: Partial inhibition of cathepsins
RPMI-8226 cells [5]
  Toxicity to cells as a single agent: not toxic; also recorded: no effect on cells when used as a single agent
RPMI-8226 cells [5]; bortezomib 1 h, then 47 h 4a (1 µM)
  Sensitization to bortezomib: sensitized them to bortezomib
[6]
  Inhibition of trypsin-like sites in mice: capable of inhibiting trypsin-like sites in mice

## Cc1c(O)cccc1C(=O)N[C@H](C(=O)N[C@@H](CO)C(=O)N[C@H](/C=C/S(C)(=O)=O)Cc1ccc(N)cc1)C(C)C [compound 9]
[1]
  IC50 (Chym-L)/IC50 (Tr-L): ≪0.0067

## CC(=O)N[C@@H](CCCNC(=N)N)C(=O)N[C@@H](CC(C)C)C(=O)N[C@@H](CCCNC(=N)N)C(=O)[C@@]1(C)CO1 [compound 2]
[1]
  IC50 (Chym-L)/IC50 (Tr-L): >375

## O=C(CCCCCCC(=O)Nc1ccccc1)NO [varinostat, reference compound]
RPMI-8226 cells [5]; 1 µM, 48 h treatment, single agent
  Viability: 38.6 ± 0.5%

## Cc1c(O)cccc1C(=O)N[C@H](C(=O)N[C@@H](CO)C(=O)N[C@H](/C=C/S(C)(=O)=O)Cc1ccc(CN)cc1)C(C)C [compound 8]
[4]; 6 h treatment
  Difference in inhibition of trypsin-like activity (IC50) between NCI-H929 and RPMI-8226 cells: greater than 10 fold
[4]; [9]
  pIC50: 6.70
[4]; read-out: IC50 Tr-L, RPMI-8226, RPMI-8226 cells, 6 h treatment
  pIC50: 5.49
[7]
  pIC50: < 4.52
[2]
  Inhibition of cathepsins in cells: did not cause any inhibition of cathepsins

## Cc1c(O)cccc1C(=O)N[C@H](C(=O)N[C@@H](CO)C(=O)N[C@@H](CCCNC(=N)N)C(=O)[C@@]1(C)CO1)C(C)C [compound 3]
[4]; RPMI-8226 cells
  Treatment time to steady-state inhibition of trypsin-like activity: > 6 h
[4]; [9]
  pIC50: 6.05
[7]
  pIC50: < 4.52
RPMI-8226 cells [5]
  Toxicity to cells as a single agent: no effect on cells when used as a single agent
RPMI-8226 cells [8]
  Toxicity to myeloma cells as a single agent: not toxic

## CC1=CC(C)=[N+]2C1=C(CCCCc1cn([C@@H](Cc3ccccc3)C(=O)N[C@@H](Cc3ccc(CN)cc3)C(=O)N[C@@H](CC(C)C)C(=O)N[C@H](/C=C/S(C)(=O)=O)Cc3ccc(CN)cc3)nn1)c1c(C)cc(C)n1[B-]2(F)F [compound 20]
[3]
  Inhibition/labeling of proteasome active sites in extracts: reduced the specificity

## CC(C)C[C@H](NC(=O)[C@H](Cc1ccc(CN)cc1)NC(=O)[C@H](Cc1ccccc1)N=[N+]=[N-])C(=O)N[C@H](/C=C/S(C)(=O)=O)Cc1ccc(CN)cc1 [compound 12]
[2]
  Inhibition of cathepsins in cells: slightly more potent inhibitor of cathepsins
[3]
  Inhibition/labeling of proteasome active sites in extracts: most potent inhibitor in extracts
